According to PubChem BioAssay:
Active and inactive are the calls of the source.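 The calls were made as follows, unless noted: active = viability at or below 10% of carrier control in both of two separate runs; inconclusive = viability at or below 10% in only one of the two runs; inactive = the rest.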

Tests used:
[1] = Her2 expression decrease, cell viability multiplex – SKBR3 breast tumor cells, AlphaScreen, ATP viability, primary screen (AID 461;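 active = Her2 level under about 52% in both replicate screens, with viability over 70% of control, limit read from the data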;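 as to Her2 level: lower value means less Her2 protein in the cells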;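 as to viability: percent of carrier control wells set as 100% viability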); conditions: SKBR3 Her2 protein level, 18-24 h, measured here: SKBR3 viability, ATP luminescence, at 10 µM
[2] = target: Receptor tyrosine-protein kinase erbB-2 (Homo sapiens) (UniProt P04626); experiment: as above; conditions: 18-24 h, at 10 µM, stronger effect = lower value
Receptor tyrosine-protein kinase erbB-2 (Homo sapiens), sequence (P04626 whole entry, looked up): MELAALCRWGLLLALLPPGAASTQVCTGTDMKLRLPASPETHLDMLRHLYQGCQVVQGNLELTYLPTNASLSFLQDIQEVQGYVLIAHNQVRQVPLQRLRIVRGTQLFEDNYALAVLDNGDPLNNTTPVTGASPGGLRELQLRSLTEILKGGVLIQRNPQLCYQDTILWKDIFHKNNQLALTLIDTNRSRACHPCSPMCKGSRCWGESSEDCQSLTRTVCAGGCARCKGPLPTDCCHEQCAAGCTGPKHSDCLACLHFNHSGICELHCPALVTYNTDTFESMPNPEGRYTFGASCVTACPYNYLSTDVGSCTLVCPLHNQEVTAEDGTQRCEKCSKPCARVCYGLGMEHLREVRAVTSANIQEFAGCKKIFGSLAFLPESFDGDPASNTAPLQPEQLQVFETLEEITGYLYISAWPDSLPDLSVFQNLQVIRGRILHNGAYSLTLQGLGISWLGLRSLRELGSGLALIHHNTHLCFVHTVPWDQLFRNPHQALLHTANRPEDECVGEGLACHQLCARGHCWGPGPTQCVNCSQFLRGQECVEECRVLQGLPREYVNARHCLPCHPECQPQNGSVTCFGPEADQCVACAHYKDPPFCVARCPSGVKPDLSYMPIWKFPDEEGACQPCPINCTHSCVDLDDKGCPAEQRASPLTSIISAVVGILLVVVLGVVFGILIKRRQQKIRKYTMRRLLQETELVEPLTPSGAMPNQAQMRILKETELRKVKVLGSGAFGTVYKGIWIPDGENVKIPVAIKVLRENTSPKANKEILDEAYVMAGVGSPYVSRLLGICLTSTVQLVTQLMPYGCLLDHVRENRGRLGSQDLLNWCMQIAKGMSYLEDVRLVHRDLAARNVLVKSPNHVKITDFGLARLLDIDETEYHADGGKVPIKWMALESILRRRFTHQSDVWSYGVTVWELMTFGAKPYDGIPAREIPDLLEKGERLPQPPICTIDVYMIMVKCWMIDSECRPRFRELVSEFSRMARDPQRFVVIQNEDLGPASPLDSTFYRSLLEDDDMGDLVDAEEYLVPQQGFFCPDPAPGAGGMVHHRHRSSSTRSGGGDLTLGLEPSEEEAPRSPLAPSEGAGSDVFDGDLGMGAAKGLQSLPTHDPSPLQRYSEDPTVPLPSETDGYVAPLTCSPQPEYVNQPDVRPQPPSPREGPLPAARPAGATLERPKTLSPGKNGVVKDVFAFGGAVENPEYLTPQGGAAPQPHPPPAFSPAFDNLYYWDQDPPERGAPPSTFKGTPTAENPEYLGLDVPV

[3] = reduced viability of SK-BR-3 breast cancer cells – cell-based, 24 h, human, pilot screen (AID 572); conditions: SK-BR-3 viability, CellTiter-Glo luminescence, at 10 µM, stronger effect = lower value;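 also: compound exposure lasted between 18 and 24 h rather than exactly 24 h; 100% = carrier-treated control wells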
[4] = HUVEC growth inhibition – cell-based, human, primary screen (AID 575;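 active = viability at or below 30% in both replicate assays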;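 also: 100% = median of untreated cell wells with 0.1% DMSO on each plate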); conditions: HUVEC proliferation, CellTiter-Glo luminescence, 72 h; at 10 µM; stronger effect = lower value
Method in brief: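 Timing: 72 h treatment at 37 °C; material: HUVEC primary cells; technique: CellTiter-Glo luminescence measuring cellular ATP; controls: vehicle and MePR control wells; measure: percent of median DMSO-control luminescence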

[5] = H69AR cell proliferation blockers – human, duplicate replicates, primary screen (AID 580;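 active = viability at or under a set limit in both replicates, limit being median viability minus 3 SD, cut at about 48% in these data, passing the limit was not always enough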;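 also: 100% = mean luminescence of untreated wells and 0% = no signal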); conditions: H69AR lung tumor cells viability, ATP luminescence, 72 h; at 10 µM; stronger effect = lower value
[6] = MRP1 drug-resistance reversers in H69AR cells – cell-based, doxorubicin co-treatment, pilot screen (AID 601;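 active = viability loss from added drug above about 55%, and viability with drug at most 40%, in both replicates, limit read from the data, passing the limit was not always enough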); conditions: CellTiter-Glo, 72 h, at 10 µM; for differential viability (reversal): stronger effect = higher value
[7] = yeast transport mutant growth inhibition pilot in 384-well plates, post-Golgi transport modulator project (AID 636; in the data active = inhibition above about 31%); conditions: absorbance 615 nm, about 18 h, stronger effect = higher value
[8] = growth suppression of yeast trafficking mutant, preliminary HTS, modulators of trafficking downstream of Golgi apparatus project, 1536-format plate, OD 615 nm (AID 637; in the data active = inhibition above about 30%); conditions: yeast transport mutant growth, absorbance 615 nm, 18 h; stronger effect = higher value
[9] = H69AR cells + 2 uM doxorubicin, measured here: viability with 2 uM doxorubicin, stronger effect = lower value
[10] = H69AR cells, compound alone cytotoxicity

Row | SMILES | viability [1] [%] | Her2 level [2] | viability [3] | viability [4] | viability [5] | differential viability (reversal) ([6]; H69AR cells + 2 uM doxorubicin) | viability [6, 9] [%] | viability [6, 10] [%] | inhibition [7] | inhibition [8]
1 | COc1cccc(-c2cc(C(=O)N3CCCc4ccccc43)no2)c1 | 110 | 89.5% (inactive) | 110% (inactive) | 94.6% (inactive) | 92.4% (inactive) | 5.08% (inactive) | 87.4 | 92.4 | -6.49% (inactive) | -0.83% (inactive)
2 | Cc1ccc2cc(CN(CC(C)C)C(=O)C3CCCO3)c(=O)[nH]c2c1 (stereo not given) | 95 | 98% (inactive) | 95% (inactive) | 102% (inactive) | 102% (inactive) | 5.11% (inactive) | 96.8 | 102 | -2.5% (inactive) | -4.18% (inactive)
3 | O=P(O)(O)C(O)C(F)(F)C(F)(F)C(F)(F)C(F)F (stereo not given) | 108 | 77.5% (inactive) | 108% (inactive) | 110% (inactive) | 92.5% (inactive) | -5.62% (inactive) | 98.1 | 92.5 | -7.76% (inactive) | -6.17% (inactive)
4 | CCCOC(=O)/C(C(N)=NCc1ccccc1)=C(\O)OCCC | 82 | 95% (inactive) | 82% (inactive) | 82.6% (inactive) | 88.8% (inactive) | -4.66% (inactive) | 93.4 | 88.8 | 1.3% (inactive) | -2.79% (inactive)
5 | CCOc1ccccc1Nc1nnc(SCC(=O)N2CCCC2)s1 | 104 | 91.5% (inactive) | 104% (inactive) | 103% (inactive) | 101% (inactive) | 7.78% (inactive) | 92.8 | 101 | -3.12% (inactive) | -0.95% (inactive)
6 | CCOc1ccc(C2C(C(=O)OC)=CN(CCOC)C=C2C(=O)OC)cc1 | 106 | 109% (inactive) | 106% (inactive) | 90% (inactive) | 97.3% (inactive) | -1.94% (inactive) | 99.2 | 97.3 | 0.64% (inactive) | -1.33% (inactive)
7 | Cc1nn(C)cc1/C=N/O | 100 | 105% (inactive) | 100% (inactive) | 95.8% (inactive) | 104% (inactive) | 7.1% (inactive) | 96.5 | 104 | -7.47% (inactive) | 1.45% (inactive)
8 | NC(=O)CSCc1ccc(Br)cc1 | 100 | 91.5% (inactive) | 100% (inactive) | 98.6% (inactive) | 108% (inactive) | 0.415% (inactive) | 108 | 108 | -4.67% (inactive) | 2.62% (inactive)
9 | Cc1ccccc1Cn1ccc(NC(=O)c2cnn3c(C(F)(F)F)cc(-c4ccco4)nc23)n1 | 76.5 | 81% (inactive) | 76.5% (inactive) | 62.3% (inactive) | 60.4% (inactive) | 25.2% (inactive) | 35.3 | 60.4 | -4.13% (inactive) | 5.9% (inactive)
10 | COc1ccc(-c2noc(-c3ccccc3C(=O)Nc3cccnc3)n2)cc1 | 109 | 98.5% (inactive) | 109% (inactive) | 106% (inactive) | 86.5% (inactive) | 13.2% (inactive) | 73.3 | 86.5 | -1.17% (inactive) | 0.79% (inactive)
11 | CCCc1cc(C(=O)Nc2ccccc2C(=O)OC)no1 | 89.5 | 109% (inactive) | 89.5% (inactive) | 64.7% (inactive) | 89.3% (inactive) | 7.36% (inactive) | 82 | 89.3 | 4.1% (inactive) | 14.5% (inactive)
12 | O=C(Nc1cccc2c1CCCC2)C1CCN(c2nnnn2-c2ccccc2)CC1 | 92 | 99% (inactive) | 92% (inactive) | 97.7% (inactive) | 89.2% (inactive) | 5.29% (inactive) | 83.9 | 89.2 | -0.13% (inactive) | -6.45% (inactive)
13 | CCOC(=O)C(NC(=O)CC)(Nc1ccc(S(=O)(=O)Nc2onc(C)c2C)cc1)C(F)(F)F (stereo not given) | 116 | 97.5% (inactive) | 116% (inactive) | 102% (inactive) | 106% (inactive) | 8.86% (inactive) | 97 | 106 | -3.77% (inactive) | -0.48% (inactive)
14 | O=C(c1ccco1)N1CCN(c2c(-c3ccccc3)c3cc(Cl)ccc3[nH]c2=O)CC1 | 94 | 61.5% (inactive) | 94% (inactive) | 52.4% (inactive) | 24.5% (active) | 17.6% (inactive) | 6.86 | 24.5 | -2.11% (inactive) | 7.42% (inactive)
15 | O=C(O)CSc1ccc2ccccc2n1 | 95.5 | 81% (inactive) | 95.5% (inactive) | 106% (inactive) | 90% (inactive) | 9.33% (inactive) | 80.7 | 90 | -7.47% (inactive) | 5.48% (inactive)
16 | N#Cc1nc(-c2cccs2)oc1NCc1ccc(Cl)cc1 | 111 | 88.5% (inactive) | 111% (inactive) | 64.9% (inactive) | 73.8% (inactive) | -14.1% (inactive) | 87.9 | 73.8 | -5.66% (inactive) | 0.65% (inactive)
17 | OC(CN1CCCCC1)Cn1c(C(F)(F)F)nc2ccccc21 (stereo not given) | 85.5 | 103% (inactive) | 85.5% (inactive) | 105% (inactive) | 83.4% (inactive) | -3.04% (inactive) | 86.4 | 83.4 | 0% (inactive) | 3.5% (inactive)
18 | Fc1cccc2sc(Nc3nnc(-c4ccco4)o3)nc12 | 109 | 37% (active) | 109% (inactive) | 57.3% (inactive) | 41.2% (active) | -21.4% (inactive) | 62.6 | 41.2 | -0.4% (inactive) | 0% (inactive)
19 | O=C(NCc1ccc(Cl)cc1)c1ccc(COCC(F)(F)F)o1 | 100 | 91% (inactive) | 100% (inactive) | 88.5% (inactive) | 101% (inactive) | 20.9% (inactive) | 79.7 | 101 | -1.45% (inactive) | -5.27% (inactive)
20 | O=C(CSc1nc2cc(Cl)ccc2s1)N1CCN(C(=O)c2ccco2)CC1 | 91 | 84.5% (inactive) | 91% (inactive) | 91.6% (inactive) | 100% (inactive) | 0.815% (inactive) | 99.5 | 100 | -3.87% (inactive) | 0.97% (inactive)
21 | Cn1cccc1Cc1nnc(SCC(N)=O)n1-c1ccc(F)cc1 | 88 | 94.5% (inactive) | 88% (inactive) | 98.5% (inactive) | 99.8% (inactive) | 12.2% (inactive) | 87.6 | 99.8 | -1.28% (inactive) | 1.33% (inactive)
22 | CO/C([O-])=N/c1c[n+](-c2ccc(C)cc2)no1 | 100 | 92.5% (inactive) | 100% (inactive) | 109% (inactive) | 90.5% (inactive) | -0.875% (inactive) | 91.3 | 90.5 | -6.49% (inactive) | 7.38% (inactive)
23 | COc1cccc(NC(=O)CSc2nnnn2C(C)C)c1 | 118 | 86.5% (inactive) | 118% (inactive) | 97.9% (inactive) | 103% (inactive) | 13.7% (inactive) | 89.7 | 103 | -3.65% (inactive) | 0.79% (inactive)
24 | Cc1ccccc1-c1nc(CS(=O)(=O)CC(=O)NCc2ccccc2)c(C)o1 | 93.5 | 100% (inactive) | 93.5% (inactive) | 87.8% (inactive) | 96.5% (inactive) | 6.09% (inactive) | 90.4 | 96.5 | -7.07% (inactive) | -2.3% (inactive)
25 | COC(=O)C1=CN(C)C=C(C(=O)OC)C1c1ccc(O)c(OC)c1 | 96.5 | 98% (inactive) | 96.5% (inactive) | 88.1% (inactive) | 100% (inactive) | 6.83% (inactive) | 93.4 | 100 | -3.16% (inactive) | 4% (inactive)
26 | COc1ccccc1C(=O)Nc1ccc(N2CCN(Cc3ccccc3)CC2)cc1 | 81.5 | 75.5% (inactive) | 81.5% (inactive) | 66.8% (inactive) | 89.6% (inactive) | 2.1% (inactive) | 87.5 | 89.6 | -5.2% (inactive) | 1.97% (inactive)
27 | Cn1c2c(c(=O)[nH]c1=O)C(NC(=O)c1ccco1)(C(F)(F)F)C(=O)N2 (stereo not given) | 112 | 118% (inactive) | 112% (inactive) | 93.3% (inactive) | 96.5% (inactive) | 4.25% (inactive) | 92.3 | 96.5 | -1.45% (inactive) | 0.66% (inactive)
28 | C1=Nc2c(NCc3ccccc3)ncnc2Oc2ccccc21 | 83 | 84.5% (inactive) | 83% (inactive) | 80.6% (inactive) | 91.7% (inactive) | 7.99% (inactive) | 83.7 | 91.7 | 2.13% (inactive) | 0.16% (inactive)
29 | NS(=O)(=O)c1ccc(NC(=O)N[C@@H](Cc2ccccc2)C(=O)O)cc1 | 82.5 | 95.5% (inactive) | 82.5% (inactive) | 95.6% (inactive) | 97.6% (inactive) | 5% (inactive) | 92.6 | 97.6 | -3.73% (inactive) | 4.52% (inactive)
